This is an account of results in ChEMBL document CHEMBL1221399, “Antitumor Agents. 282. 2'-(R)-O-acetylglaucarubinone, a quassinoid from Odyendyea gabonensis as a potential anti-breast and anti-ovarian cancer agent” (J Nat Prod, 2010).

≈ marks a conversion by molar mass, not a printed value. Calls of active or inactive are those of the source.

For experiment [1], the system named is DU-145. The experiment can be described thus: Cytotoxicity against human DU145 cells. The experiment is classed as functional. As to conditions: read-out: ED50 (the source's name). The method in brief:
(§1)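 Human tumour cell lines DU145, A549, KB and multidrug-resistant KB-VIN were exposed to the quassinoids, with paclitaxel as reference. ED50 was the mean concentration giving 50% effect under the defined assay condition, reported in µM.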

Experiment [2] relates to A549. Kind of experiment: Cytotoxicity against human A549 cells. As to conditions: read-out: ED50 (the source's name). Format: functional. The method in brief:
as §1

The test system of experiment [3] is KB. Kind of experiment: Cytotoxicity against human KB cells. Format: functional. To be noted: read-out: ED50 (the source's name). The method in brief: as §1
Experiment [4] can be described thus: Cytotoxicity against human KBVIN cells. The experiment is classed as functional. As to conditions: read-out: ED50 (the source's name). The gist of the method: as §1
Experiment [5] concerns Mus musculus. The experiment can be described thus: Reduction of mammary gland ductal branching in […]/p53-deficient C57BL/6/129/Sv mouse model at 0.1 mg/kg, ip daily for 7 days measured post last dose by immunohistochemistry. Format: functional. The gist of the method: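 Three-month-old Brca1/p53 conditional mutant mice (Cre, mixed C57BL/6 and 129/Sv background) given […] daily for 7 days. Dose is drawn from a 1 mg/mL DMSO stock, 10 µL mixed with 30 µL 40% PEG and 60 µL 0.9% NaCl at dosing. Controls get vehicle. Fourth-pair glands are whole-mounted, Carnoy-fixed 3 h and carmine alum-stained overnight. Branching points are counted relative to vehicle, two-tailed t-test.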

Experiment [6] relates to Mus musculus. Kind of experiment: Reduction of mammary gland ductal branching in […]/p53-deficient C57BL/6/129/Sv mouse model at 0.1 mg/kg, ip daily for 5 days measured post last dose by immunohistochemistry. Also on record: dose 0.1 mg/kg. The experiment is classed as functional, organism-based. The gist of the method: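 Three-month-old Brca1/p53 conditional mutant mice (mixed C57BL/6 and 129/Sv background) dosed i.p. daily for 5 days, with vehicle controls. Fourth-pair mammary glands are whole-mounted, fixed in Carnoy's 3 h and stained overnight with carmine alum. Ductal branching points are scored against vehicle-treated mice, significance by two-tailed t-test.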

Experiment [7] is described as follows: Growth inhibition of human KBVIN cells at 10 ug/ml. The experiment is classed as functional. As to conditions: read-out: GI.
Experiment [8] has as its system BT-474. Kind of experiment: Cytotoxicity against human BT474 cells. Format: functional, cell-based.
Experiment [9] has as its system MCF7. Kind of experiment: Cytotoxicity against human MCF7 cells. Format: functional, cell-based.
Experiment [10] has as its system MCF7. The experiment can be described thus: Cytotoxicity against human MCF7 cells overexpressing HER2. The experiment is classed as functional, cell-based.
Experiment [11] deals with MDA-MB-468. Kind of experiment: Cytotoxicity against human MDA-MB-468 cells. Format: functional, cell-based.
For experiment [12], the system named is MDA-MB-231. The experiment can be described thus: Cytotoxicity against human MDA-MB-231 cells. Format: functional, cell-based.
Experiment [13] has as its system SK-BR-3. The experiment can be described thus: Cytotoxicity against human SK-BR-3 cells. Format: functional, cell-based.
The nature of experiment [14]: Cytotoxicity against human HeyA8 cells. The experiment is classed as functional, cell-based. To be noted: HEY A8.
Experiment [15] can be described thus: Cytotoxicity against human MSPC1 cells. The experiment is classed as functional, cell-based.
Experiment [16] is described as follows: Cytotoxicity against human 2774-C10 cells. Format: functional, cell-based.
The nature of experiment [17]: Cytotoxicity against human HOC7 cells. Format: functional, cell-based.

`CC(=O)O[C@H]1C(=O)[C@@]2(C)[C@H]([C@H](OC(=O)c3ccccc3)[C@]3(O)C[C@H](OC(=O)[C@H](O)[C@@H](NC(=O)c4ccccc4)c4ccccc4)C(C)=C1C3(C)C)[C@]1(OC(C)=O)CO[C@@H]1C[C@@H]2O` [PACLITAXEL]: the EC50 in experiment [1] was 3 nM; in experiment [2] it was 8 nM; in experiment [3], 7 nM; in [4], over 1000 nM.

As to `CC[C@@](C)(OC(C)=O)C(=O)O[C@H]1C(=O)O[C@@H]2C[C@H]3C(C)=CC(=O)[C@@H](O)[C@]3(C)[C@H]3[C@@]4(O)OC[C@]32[C@@H]1[C@@H](C)[C@H]4O`, the EC50 is 70 nM in [1], 70 nM in [2], 70 nM in [3] and 440 nM in experiment [4].

Turning to `CC[C@](C)(O)C(=O)O[C@H]1C(=O)O[C@@H]2C[C@H]3C(C)=CC(=O)[C@@H](O)[C@]3(C)[C@H]3[C@@]4(O)OC[C@]32[C@@H]1[C@@H](C)[C@H]4O` [GLAUCARUBINONE], the EC50 in experiment [1] was 470 nM; in experiment [2] it was 880 nM; in experiment [3], 440 nM; in experiment [4] it was 1240 nM.

On to `COC(=O)[C@@]12OC[C@]34[C@H]([C@@H](O)[C@@H]1O)[C@@]1(C)CC(=O)C(O)=C(C)[C@@H]1C[C@H]3OC(=O)[C@H](OC(=O)/C=C(\C)C(C)C)[C@@H]24`, for which the inhibition result in [5] and in [6] was “Active” in each case.

On to `CCC(C)C(=O)O[C@H]1C(=O)O[C@@H]2C[C@H]3C(C)=C[C@H](O)[C@@H](O)[C@]3(C)[C@H]3[C@@]4(O)OC[C@]32[C@@H]1[C@@H](C)[C@H]4O` (stereo not given in full) [EXCELSIN], for which the results for the EC50 in experiment [1], in experiment [2] and in experiment [3] were 4700 nM, 16000 nM and 4300 nM, respectively. The inhibition of growth at 10 µg/mL in experiment [7] was under 50%.

For `CCC(C)C(=O)O[C@H]1C(=O)O[C@@H]2C[C@H]3C(C)=CC(=O)[C@@H](O)[C@]3(C)[C@H]3[C@]4(O)OC[C@]32[C@@H]1[C@@H](C)[C@H]4O` (stereo not given in full) [AILANTHINONE], the EC50 in [1] was determined as 90 nM; in experiment [2], 130 nM; in experiment [3], 180 nM; in experiment [4], 370 nM.

Consider `CC[C@](C)(OC(C)=O)C(=O)O[C@H]1C(=O)O[C@@H]2C[C@H]3C(C)=CC(=O)[C@@H](O)[C@]3(C)[C@H]3[C@@]4(O)OC[C@]32[C@@H]1[C@@H](C)[C@H]4O` [2'-ACETOXY-GLAUCARUBINONE], for which the EC50 in [1] amounted to 40 nM; in [2] it was 60 nM; in [3] it was 50 nM; in [4], 420 nM. Besides, the IC50 in experiment [8] amounted to 28.4 µg/mL (≈ 52.9 µM); in experiment [9], 8.13 µg/mL (≈ 15.2 µM); in experiment [10], 0.013 µg/mL (≈ 0.0242 µM); in [11], 0.016 µg/mL (≈ 0.0298 µM); in [12], 0.077 µg/mL (≈ 0.144 µM); in experiment [13] it was 0.014 µg/mL (≈ 0.0261 µM). Also, the IC50 in experiment [14], in [15], in experiment [16] and in experiment [17] was under 0.01 µg/mL each time.

On to `CC[C@](C)(OC(C)=O)C(=O)O[C@H]1C(=O)O[C@@H]2C[C@H]3C(C)=C[C@H](O)[C@@H](O)[C@]3(C)[C@H]3[C@@]4(O)OC[C@]32[C@@H]1[C@@H](C)[C@H]4O`, for which the figures for the EC50 in [1], in experiment [2] and in [3] were 830 nM, 3600 nM and 670 nM, respectively. Also, in [7], the inhibition of growth at 10 µg/mL was under 50%.
